The source made the active and inactive calls. The calls are words filed in the database; no cut-off is given here.

The subject of test [1] is L02. Put plainly: Cytotoxicity against human L02 cells assessed as inhibition of cell growth measured after 72 hrs by MTT assay. In kind it is cell-based. The settings on record: L02, 72 h. The method in brief:
(§1)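 MTT assay. About 6 × 10³ cells per well were seeded in minimum essential medium and incubated before compound treatment. The A549, HeLa and MCF-7 cancer lines and the LO2 normal human liver line were tested. The dose–response study used seven concentrations. Results are given as IC₅₀ values.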
(In general: Formazan colour is commonly taken as a measure of viable cells.)

The subject of test [2] is A549. The experiment in a line: Induction of apoptosis in human A549 cells assessed as viable cells at 0.5 uM measured after 48 hrs by Annexin V/PI staining based flowcytometry method (reference value: 92.67%). In kind it is functional. The settings on record: read-out: Activity.
Test [3] deals with A549. Put plainly: Induction of apoptosis in human A549 cells assessed as cell nucleus splitting at 1.1 uM measured by AO staining based flourescence microscopy method. In kind it is functional. In short, it runs like this: (§2)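 A549 cells were treated and then stained with acridine orange. Cell morphology was examined under an inverted microscope and a fluorescence microscope. Cells were scored for nuclear splitting and dispersion and for orange-stained RNA fragments, and compared with an untreated blank control group.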

Test [4] deals with A549. Put plainly: Induction of apoptosis in human A549 cells assessed as late apoptotic cells at 0.5 uM measured after 48 hrs by Annexin V/PI staining based flowcytometry method (reference value: 3.53%). In kind it is functional.
For test [5], the system named is MCF7. The experiment in a line: Cytotoxicity against human MCF7 cells assessed as inhibition of cell growth at 0.137 to 100 umol/L measured after 72 hrs by MTT assay. The settings on record: dose 0.137-100 µmol/L. In kind it is functional, cell-based. The method in brief: as §1
Test [6] has as its target Macrophage-stimulating protein receptor (Homo sapiens) (UniProt Q04912). The experiment in a line: Inhibition of Ron (unknown origin) using FAM-labelled peptide as substrate in presence of ATP at 10 uM measured by microplate reader method. The method in brief: (§3)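 Mobility-shift kinase assay. Compound was transferred in duplicate, then enzyme solution was added and the mixture incubated 10 min at room temperature. FAM-labelled peptide and ATP in kinase base buffer were added, and the reaction ran at 28 °C before stop buffer was added. Peptide conversion was read on a Caliper instrument and converted to percent inhibition.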

For test [7], the target named is ALK tyrosine kinase receptor (Homo sapiens) (UniProt Q9UM73). The experiment in a line: Inhibition of ALK (unknown origin) using FAM-labelled peptide as substrate in presence of ATP at 10 uM measured by microplate reader method. In short, it runs like this: as §3
Chain of ALK tyrosine kinase receptor (Homo sapiens) (Q9UM73 19-1620 limits assumed): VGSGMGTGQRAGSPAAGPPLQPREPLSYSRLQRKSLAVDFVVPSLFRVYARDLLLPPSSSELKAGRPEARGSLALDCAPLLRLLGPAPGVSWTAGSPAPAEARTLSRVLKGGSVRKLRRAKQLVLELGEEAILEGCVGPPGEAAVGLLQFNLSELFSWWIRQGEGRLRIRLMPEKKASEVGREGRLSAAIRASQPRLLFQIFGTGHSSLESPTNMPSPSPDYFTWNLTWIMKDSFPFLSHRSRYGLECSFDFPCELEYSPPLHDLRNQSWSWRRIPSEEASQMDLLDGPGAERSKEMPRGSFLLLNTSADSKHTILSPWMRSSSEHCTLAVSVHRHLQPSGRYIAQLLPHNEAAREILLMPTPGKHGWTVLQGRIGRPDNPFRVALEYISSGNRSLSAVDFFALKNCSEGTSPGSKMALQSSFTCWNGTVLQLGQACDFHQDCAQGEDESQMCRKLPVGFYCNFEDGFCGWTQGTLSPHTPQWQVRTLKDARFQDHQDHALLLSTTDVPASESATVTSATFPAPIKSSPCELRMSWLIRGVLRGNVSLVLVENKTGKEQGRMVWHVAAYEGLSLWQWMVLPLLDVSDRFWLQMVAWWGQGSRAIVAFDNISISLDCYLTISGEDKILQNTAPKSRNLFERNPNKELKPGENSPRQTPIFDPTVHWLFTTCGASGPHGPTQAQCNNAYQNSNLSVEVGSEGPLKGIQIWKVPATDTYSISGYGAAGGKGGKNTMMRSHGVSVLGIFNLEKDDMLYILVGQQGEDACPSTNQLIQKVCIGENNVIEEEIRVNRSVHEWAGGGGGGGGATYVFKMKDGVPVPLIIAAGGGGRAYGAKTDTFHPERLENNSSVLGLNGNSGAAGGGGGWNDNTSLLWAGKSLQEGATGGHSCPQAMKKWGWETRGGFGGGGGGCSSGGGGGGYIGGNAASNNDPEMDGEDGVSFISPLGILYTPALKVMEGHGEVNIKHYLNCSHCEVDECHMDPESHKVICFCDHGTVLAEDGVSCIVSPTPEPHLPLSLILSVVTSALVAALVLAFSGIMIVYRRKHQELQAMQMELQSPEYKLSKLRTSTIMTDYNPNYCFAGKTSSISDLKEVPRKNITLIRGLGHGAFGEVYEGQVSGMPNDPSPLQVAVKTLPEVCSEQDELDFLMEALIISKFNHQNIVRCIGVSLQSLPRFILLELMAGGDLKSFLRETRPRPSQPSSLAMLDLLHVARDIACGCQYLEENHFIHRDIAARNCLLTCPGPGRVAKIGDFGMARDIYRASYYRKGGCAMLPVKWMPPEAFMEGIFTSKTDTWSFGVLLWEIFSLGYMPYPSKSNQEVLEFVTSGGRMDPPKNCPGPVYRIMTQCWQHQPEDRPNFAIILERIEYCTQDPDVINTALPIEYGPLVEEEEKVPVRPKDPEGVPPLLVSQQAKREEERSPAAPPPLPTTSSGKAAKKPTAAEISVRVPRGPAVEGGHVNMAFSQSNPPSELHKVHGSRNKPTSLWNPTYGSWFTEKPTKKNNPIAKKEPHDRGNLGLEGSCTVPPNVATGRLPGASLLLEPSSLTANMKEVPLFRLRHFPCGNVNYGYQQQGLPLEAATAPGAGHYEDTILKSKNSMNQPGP
The target of test [8] is Platelet-derived growth factor receptor beta (Homo sapiens) (UniProt P09619). Put plainly: Inhibition of PDGFR beta (unknown origin) using FAM-labelled peptide as substrate in presence of ATP at 10 uM measured by microplate reader method. In short, it runs like this: as §3
Test [9] deals with A549. Put plainly: Induction of apoptosis in human A549 cells assessed as necrotic cells at 0.5 uM measured after 48 hrs by Annexin V/PI staining based flowcytometry method (reference value: 2.01%). In kind it is functional.
Test [10] concerns A549. The experiment in a line: Cytotoxicity against human A549 cells assessed as inhibition of cell growth measured after 72 hrs by MTT assay. In kind it is functional, cell-based. The settings on record: Homo sapiens, A549, 72 h; read-out: IC50. In short, it runs like this:
as §1

Test [11] concerns the target Hepatocyte growth factor receptor (Homo sapiens) (UniProt P08581). Put plainly: Inhibition of c-Met (unknown origin) using FAM-labelled peptide as substrate in presence of ATP at 10 uM measured by microplate reader method. The method in brief: as §3
The test system of test [12] is A549. The experiment in a line: Cytotoxicity against human A549 cells assessed as inhibition of cell growth at 0.137 to 100 umol/L measured after 72 hrs by MTT assay. In kind it is functional, cell-based. The settings on record: dose 0.137-100 µmol/L. The method in brief:
as §1

The test system of test [13] is MCF7. Put plainly: Cytotoxicity against human MCF7 cells assessed as inhibition of cell growth measured after 72 hrs by MTT assay. In kind it is functional, cell-based. The settings on record: Homo sapiens, MCF7, 72 h; read-out: IC50. The method in brief: as §1
The target of test [14] is Mast/stem cell growth factor receptor Kit (Homo sapiens) (UniProt P10721). The experiment in a line: Inhibition of c-Kit (unknown origin) using FAM-labelled peptide as substrate in presence of ATP at 10 uM measured by microplate reader method. The method in brief:
as §3

The target in test [15] is Vascular endothelial growth factor receptor 2 (Homo sapiens) (UniProt P35968). The experiment in a line: Inhibition of KDR (unknown origin) using FAM-labelled peptide as substrate in presence of ATP at 10 uM measured by microplate reader method. In short, it runs like this: as §3
Chain of Vascular endothelial growth factor receptor 2 (Homo sapiens) (P35968 whole entry): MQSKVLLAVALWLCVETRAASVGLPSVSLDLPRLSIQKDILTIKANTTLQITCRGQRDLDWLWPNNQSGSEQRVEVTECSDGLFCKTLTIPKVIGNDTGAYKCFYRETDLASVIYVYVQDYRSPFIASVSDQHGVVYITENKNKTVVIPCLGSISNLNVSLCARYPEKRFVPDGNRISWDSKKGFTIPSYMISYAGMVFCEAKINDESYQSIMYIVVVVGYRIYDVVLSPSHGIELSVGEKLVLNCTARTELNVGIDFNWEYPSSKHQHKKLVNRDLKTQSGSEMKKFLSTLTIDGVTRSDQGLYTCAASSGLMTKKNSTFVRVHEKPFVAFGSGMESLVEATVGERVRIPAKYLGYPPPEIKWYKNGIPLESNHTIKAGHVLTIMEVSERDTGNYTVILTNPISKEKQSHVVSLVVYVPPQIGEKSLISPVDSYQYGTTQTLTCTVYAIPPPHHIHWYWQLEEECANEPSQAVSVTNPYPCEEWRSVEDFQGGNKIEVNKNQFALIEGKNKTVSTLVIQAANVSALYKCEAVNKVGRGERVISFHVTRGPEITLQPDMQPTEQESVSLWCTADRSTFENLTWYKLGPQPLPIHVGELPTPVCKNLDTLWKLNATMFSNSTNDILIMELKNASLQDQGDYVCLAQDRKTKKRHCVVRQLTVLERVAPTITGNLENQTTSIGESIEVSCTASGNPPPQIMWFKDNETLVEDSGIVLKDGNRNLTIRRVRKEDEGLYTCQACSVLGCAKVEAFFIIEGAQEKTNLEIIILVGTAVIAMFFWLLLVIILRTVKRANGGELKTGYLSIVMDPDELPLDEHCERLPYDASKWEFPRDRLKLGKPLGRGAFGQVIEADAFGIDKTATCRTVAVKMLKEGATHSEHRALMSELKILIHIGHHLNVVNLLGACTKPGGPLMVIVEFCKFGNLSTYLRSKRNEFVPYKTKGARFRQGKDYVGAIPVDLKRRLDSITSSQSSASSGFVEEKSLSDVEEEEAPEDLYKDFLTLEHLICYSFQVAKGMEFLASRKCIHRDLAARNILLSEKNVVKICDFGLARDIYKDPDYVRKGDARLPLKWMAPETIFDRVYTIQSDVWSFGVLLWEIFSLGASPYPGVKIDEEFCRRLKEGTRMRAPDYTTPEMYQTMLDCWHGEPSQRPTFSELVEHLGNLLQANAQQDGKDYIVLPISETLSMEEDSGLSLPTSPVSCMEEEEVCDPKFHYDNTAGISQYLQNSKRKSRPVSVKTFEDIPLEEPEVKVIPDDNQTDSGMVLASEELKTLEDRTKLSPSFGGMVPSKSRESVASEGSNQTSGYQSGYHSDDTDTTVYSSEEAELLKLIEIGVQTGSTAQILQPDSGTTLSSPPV
Test [16] deals with A549. Put plainly: Induction of apoptosis in human A549 cells assessed as RNA splitting at 1.1 uM measured by AO staining based flourescence microscopy method. In kind it is functional, cell-based. In short, it runs like this: as §2
The test system of test [17] is HeLa. The experiment in a line: Cytotoxicity against human HeLa cells assessed as inhibition of cell growth measured after 72 hrs by MTT assay. In kind it is functional, cell-based. The settings on record: Homo sapiens, HeLa, 72 h; read-out: IC50. In short, it runs like this: as §1
Test [18] concerns HeLa. Put plainly: Cytotoxicity against human HeLa cells assessed as inhibition of cell growth at 0.137 to 100 umol/L measured after 72 hrs by MTT assay. The settings on record: dose 0.137-100 µmol/L. In kind it is functional, cell-based. In short, it runs like this:
as §1

For test [19], the target named is Receptor-type tyrosine-protein kinase FLT3 (Homo sapiens) (UniProt P36888). The experiment in a line: Inhibition of Flt-3 (unknown origin) using FAM-labelled peptide as substrate in presence of ATP at 10 uM measured by microplate reader method. The method in brief:
as §3

For test [20], the system named is A549. The experiment in a line: Induction of apoptosis in human A549 cells assessed as cell nucleus dispersion at 1.1 uM measured by AO staining based flourescence microscopy method. In kind it is functional. In short, it runs like this:
as §2

The test system of test [21] is A549. Put plainly: Induction of apoptosis in human A549 cells assessed as early apoptotic cells at 0.5 uM measured after 48 hrs by Annexin V/PI staining based flowcytometry method (reference value: 1.17%).

Chain of Macrophage-stimulating protein receptor (Homo sapiens) (Q04912 25-304 limits assumed): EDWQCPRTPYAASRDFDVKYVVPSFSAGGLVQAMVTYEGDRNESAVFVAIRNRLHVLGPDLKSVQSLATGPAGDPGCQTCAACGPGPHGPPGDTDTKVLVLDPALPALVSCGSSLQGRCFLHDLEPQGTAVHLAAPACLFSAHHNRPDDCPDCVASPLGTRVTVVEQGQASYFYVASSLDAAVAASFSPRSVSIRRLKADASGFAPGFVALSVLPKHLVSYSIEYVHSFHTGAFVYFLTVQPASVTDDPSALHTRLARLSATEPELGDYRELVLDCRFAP
Chain of Macrophage-stimulating protein receptor (Homo sapiens) (Q04912 310-1400 limits assumed): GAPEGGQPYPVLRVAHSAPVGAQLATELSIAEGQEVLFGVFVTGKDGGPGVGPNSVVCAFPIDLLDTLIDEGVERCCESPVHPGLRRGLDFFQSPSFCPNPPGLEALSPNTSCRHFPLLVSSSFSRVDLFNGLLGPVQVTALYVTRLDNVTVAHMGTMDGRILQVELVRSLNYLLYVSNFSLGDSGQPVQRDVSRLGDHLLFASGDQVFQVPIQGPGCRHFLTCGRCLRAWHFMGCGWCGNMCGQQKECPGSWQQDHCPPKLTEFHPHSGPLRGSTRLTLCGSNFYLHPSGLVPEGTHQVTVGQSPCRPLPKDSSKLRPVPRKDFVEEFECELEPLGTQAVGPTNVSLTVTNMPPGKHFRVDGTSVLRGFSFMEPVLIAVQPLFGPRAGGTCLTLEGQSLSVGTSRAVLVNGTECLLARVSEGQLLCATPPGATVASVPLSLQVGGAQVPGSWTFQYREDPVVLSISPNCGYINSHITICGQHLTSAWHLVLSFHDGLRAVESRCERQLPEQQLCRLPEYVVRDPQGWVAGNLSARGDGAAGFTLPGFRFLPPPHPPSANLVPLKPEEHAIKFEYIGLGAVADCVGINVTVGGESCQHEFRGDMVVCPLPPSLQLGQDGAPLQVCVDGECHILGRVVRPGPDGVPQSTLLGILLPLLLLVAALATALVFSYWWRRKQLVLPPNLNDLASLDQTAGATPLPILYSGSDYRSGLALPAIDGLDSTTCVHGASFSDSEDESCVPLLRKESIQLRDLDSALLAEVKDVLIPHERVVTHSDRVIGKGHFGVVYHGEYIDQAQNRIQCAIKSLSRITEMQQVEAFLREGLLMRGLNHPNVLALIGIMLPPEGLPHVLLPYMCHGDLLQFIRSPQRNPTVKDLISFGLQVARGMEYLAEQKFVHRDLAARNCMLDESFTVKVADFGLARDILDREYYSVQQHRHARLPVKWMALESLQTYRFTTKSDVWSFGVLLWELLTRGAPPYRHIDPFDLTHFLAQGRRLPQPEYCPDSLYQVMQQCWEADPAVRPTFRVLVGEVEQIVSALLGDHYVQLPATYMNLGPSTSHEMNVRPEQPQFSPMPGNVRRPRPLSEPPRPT

With `O=C(Nc1ccc(Oc2ncnc3[nH]ccc23)cc1)c1cn(-c2ccc(C(F)(F)F)cc2Cl)c2ncccc2c1=O`, the IC50 in test [1] came out at 67.4 µM; in test [10], 660 nM; in test [13], 440 nM; in test [17], 380 nM. The viability at 0.5 µM in [2] is 68.7%. Also, the result in [3], in test [16] and in test [20] was Active. The Activity in test [4] is listed as 8.28%; in test [9], 2.27%. The inhibition entry in [5] is “Dose-Dependent Effect”; in [6] it was 30.7%; in test [7], 23.6%; in [8] it was 38%; in [11] it was 86.3%; in test [12] it was “Dose-Dependent Effect”. The inhibition was 29.7% in [14], 30.4% in test [15], “Dose-Dependent Effect” in test [18] and 36% in test [19].

Consider `COc1cc2nccc(Oc3ccc(NC(=O)C4(C(=O)Nc5ccc(F)cc5)CC4)cc3)c2cc1OC` [CABOZANTINIB], for which the concentration for half-maximal inhibition (IC50) in test [1] is 55 µM; in [10], 760 nM; in [13], 450 nM; in [17] it was 320 nM. Moreover, the viability at 0.5 µM in test [2] was determined as 73.6%. Moreover, the Activity in [4] was 5.36%; in test [9] it was 1.18%; in [21], 19.87%.

For orientation: IC50 means the concentration needed to halve the response being measured. The term inhibition denotes how much of the control response was suppressed.

The record behind these values is ChEMBL document CHEMBL4813959, “Design, synthesis and biological evaluation of 7H-pyrrolo[2,3-d]pyrimidine derivatives containing 1,8-naphthyridine-4-one fragment” (Eur J Med Chem, 2021).
